What is called GI50 is the concentration giving 50% growth inhibition. The inhibition is the share of the control response that was lost under treatment. A high value points to a strong effect.

Molecules are shown by their SMILES. Calls of active or inactive are those of the source. The rule behind the calls is not given here.

13 compounds from ChEMBL document CHEMBL3627669, “Wittig derivatization of sesquiterpenoid polygodial leads to cytostatic agents with activity against drug resistant cancer cells and capable of pyrrolylation of primary amines” (2015) can be followed below.

Test [1] in a line: Cytotoxicity against human MES-SA cells assessed as growth inhibition incubated for 48 hrs by MTT assay. The test is classed as functional. The gist of the method: (§1)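 MTT assay on MES-SA and MES-SA/Dx5 uterine sarcoma cells in RPMI-1640 with 10% FBS. Dx5 cells were selected by stepwise doxorubicin exposure from 100 to 500 nM and maintained in 500 nM doxorubicin. Cells treated 48 h. GI50 is the concentration reducing viability 50% relative to DMSO control, from two independent experiments with 4 replicates each.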

The nature of test [2]: Cytotoxicity against human MES-SA/Dx5 cells assessed as growth inhibition incubated for 48 hrs by MTT assay. The settings on record: MES-SA/Dx5, 48 h. The test is classed as functional. In outline: as §1
A general note: Tetrazolium assays rely on reduction of a dye to a coloured formazan, in cell work by metabolically active cells.

Test [3] in a line: Cytotoxicity against human U373 cells assessed as growth inhibition incubated for 72 hrs by MTT assay. The test is classed as functional, U-373MG ATCC. The following applies: U373 MG. The gist of the method: (§2)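 MTT assay. Stocks of 100 or 50 mM in DMSO. Cells seeded at line-dependent density, grown 24–72 h, then treated across […] for 72 h. Negative control 0.1% DMSO, positive control 1 μM phenylarsine oxide. GI50 is the concentration reducing viability 50% relative to control, averaged over experiments each run in sextuplicate.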

The nature of test [4]: Cytotoxicity against human Hs683 cells assessed as growth inhibition incubated for 72 hrs by MTT assay. The settings on record: Hs 683, 72 h. It counts as functional. In outline: as §2
The subject of test [5] is MCF7. Kind of test: Cytotoxicity against human MCF7 cells assessed as growth inhibition incubated for 72 hrs by MTT assay. It counts as functional. The settings on record: MCF7, 72 h. In outline:
as §2

Test [6] concerns SK-MEL-28. Kind of test: Cytotoxicity against human SK-MEL-28 cells assessed as growth inhibition incubated for 72 hrs by MTT assay. The test is classed as functional. The settings on record: SK-MEL-28, 72 h. In outline:
as §2

Test [7] deals with A549. Kind of test: Cytotoxicity against human A549 cells assessed as growth inhibition incubated for 72 hrs by MTT assay. It counts as functional. The settings on record: A549, 72 h. In outline:
as §2

In test [8] the test system is Glioma cell. The test is described as follows: Cytotoxicity against cdkn2a-deficient mouse neurosphere glioma cells at 10 uM after 24 hrs. The test is classed as functional, cell-based. The gist of the method:
(§3)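 Primary glioma neurosphere cultures were plated at 0.015×10^6 cells/well (5 replicates) in phenol red-free DMEM-F12. Cells were mixed with bis-AAF-R110 and incubated 2 h at 37 °C, with fluorescence read at 485/520 nm. Signal was blank-subtracted and expressed as fold change over vehicle (mean ± SD, two independent experiments).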

Test [9] has as its system Glioma cell. The test is described as follows: Cytotoxicity against cdkn2a/TRPV1 doubly deficient PDGFB amplified mouse neurosphere glioma cells using bis-AAF-R110 as substrate at 10 uM preincubated for 24 hrs followed by substrate addition measured after 2 hrs by fluorescence analysis. It counts as functional, cell-based. In outline: as §3
Test [10] relates to Glioma cell. Kind of test: Cytotoxicity against cdkn2a-deficient EGFRvIII amplified mouse neurosphere glioma cells using bis-AAF-R110 as substrate at 10 uM preincubated for 24 hrs followed by substrate addition measured after 2 hrs by fluorescence analysis. It counts as functional, cell-based. The gist of the method:
as §3

In test [11] the test system is U-373MG ATCC. The test is described as follows: Cytotoxicity against human U373 cells assessed as necrotic and late apoptotic cells at 100 uM after 72 hrs by Trypan blue assay. It counts as functional, cell-based. In outline:
(§4)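 U373 cells treated 72 h, stained with trypan blue and imaged. Cells were then fixed with ice-cold methanol and restained as an internal positive control. Single experiment in triplicate.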

Test [12] deals with U-373MG ATCC. Kind of test: Cytotostatic activity on human U373 cells assessed as change in cell morphology at 100 uM after 72 hrs by videomicroscopic analysis. It counts as functional, cell-based.
The target in test [13] is Transient receptor potential cation channel subfamily V member 1 (Rattus norvegicus) (UniProt O35433). The test is described as follows: Displacement of [3H]-RTX from vanilloid site of TRPV1 receptor in rat spinal cord at 10 uM incubated for 60 mins by scintillation counting analysis. The gist of the method: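 Rat spinal cord homogenized in buffer A (pH 7.4, HEPES/sucrose salts). Membranes collected from a 35,000g spin. Binding run with 0.5 mg/mL membranes, 0.25 mg/mL BSA, 2 nM [3H]-RTX, and compound at 10 μM, for 60 min at 37 °C. Nonspecific binding defined with 100 μM unlabeled RTX. Reaction stopped on ice with α1-acid glycoprotein, then centrifuged and the pellet counted by scintillation. Result is % specific binding, mean ± SEM of 3 experiments.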

In test [14] the target is Transient receptor potential cation channel subfamily V member 1 (Homo sapiens) (UniProt Q8NER1). The test is described as follows: Activity at TRPV1 in human MDA-MB--231 cells assessed as transient and synchronous increase in cytosolic Ca2+ level at 80 uM in presence of TRPV1 blocker capsazepine by FURA2-based fluorescence imaging analysis. It counts as cell-based.
Test [15] has the same target. Kind of test: Activity at TRPV1 in human MDA-MB--231 cells assessed as transient and synchronous increase in cytosolic Ca2+ level at 80 uM by FURA2-based fluorescence imaging analysis. It counts as cell-based.
The subject of test [16] is Glioma cell. The test is described as follows: Cytotoxicity against cdkn2a/TRPV1 doubly deficient PDGFB amplified mouse neurosphere glioma cells using bis-AAF-R110 as substrate at 20 uM preincubated for 24 hrs followed by substrate addition measured after 2 hrs by fluorescence analysis. The test is classed as functional, cell-based. In outline:
(§5)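 GBM neurosphere primary cultures carrying cdkn2a deletion with PDGFB or EGFRvIII amplification. Plated at 0.015×10^6 cells/well, 5 replicates per condition, in DMEM-F12 without phenol red. Cell suspension then mixed with bis-AAF-R110 substrate for 2 h at 37 °C and fluorescence read at 485/520 nm. After blank subtraction, signals were normalized to vehicle (=1) to give fold relative cytotoxicity. Mean ± SD of two independent experiments.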

The target of test [17] is Transient receptor potential cation channel subfamily V member 1 (Homo sapiens) (UniProt Q8NER1). The test is described as follows: Activity at TRPV1 in human MDA-MB--231 cells assessed as sustained and asynchronous increase in cytosolic Ca2+ level at 20 uM by FURA2-based fluorescence imaging analysis. The test is classed as cell-based.
Test [18] deals with Glioma cell. The test is described as follows: Cytotoxicity against cdkn2a-deficient EGFRvIII amplified mouse neurosphere glioma cells using bis-AAF-R110 as substrate at 20 uM preincubated for 24 hrs followed by substrate addition measured after 2 hrs by fluorescence analysis. The test is classed as functional, cell-based. The gist of the method: as §5
In test [19] the test system is SCC-4. The test is described as follows: Cytotoxicity against docetaxel-resistant human SCC4 cells assessed as growth inhibition. The test is classed as functional, cell-based.
Test [20] has as its system SCC-25. Kind of test: Cytotoxicity against cisplatin-resistant human SCC25 cells assessed as growth inhibition. The test is classed as functional, cell-based.
Test [21] concerns Glioma cell. Kind of test: Cytotoxicity against cdkn2a-deficient mouse neurosphere glioma cells at 20 uM after 24 hrs. It counts as functional, cell-based.
Test [22] has as its system PC-3. The test is described as follows: Cytotoxicity against docetaxel-resistant human PC3 cells assessed as growth inhibition. It counts as functional, cell-based.
For test [23], the system named is U-373MG ATCC. The test is described as follows: Cytotostatic activity on human U373 cells assessed as change in cell morphology at 25 uM after 72 hrs by videomicroscopic analysis. The test is classed as functional, cell-based.
Test [24] deals with U-373MG ATCC. Kind of test: Cytotoxicity against human U373 cells assessed as necrotic and late apoptotic cells at 35 uM after 72 hrs by Trypan blue assay. It counts as functional, cell-based. The gist of the method:
as §4

For test [25], the system named is U-373MG ATCC. The test is described as follows: Cytotostatic activity on human U373 cells assessed as change in cell morphology at 35 uM after 72 hrs by videomicroscopic analysis. It counts as functional, cell-based.

Sequence of Transient receptor potential cation channel subfamily V member 1 (Homo sapiens) (Q8NER1 whole entry): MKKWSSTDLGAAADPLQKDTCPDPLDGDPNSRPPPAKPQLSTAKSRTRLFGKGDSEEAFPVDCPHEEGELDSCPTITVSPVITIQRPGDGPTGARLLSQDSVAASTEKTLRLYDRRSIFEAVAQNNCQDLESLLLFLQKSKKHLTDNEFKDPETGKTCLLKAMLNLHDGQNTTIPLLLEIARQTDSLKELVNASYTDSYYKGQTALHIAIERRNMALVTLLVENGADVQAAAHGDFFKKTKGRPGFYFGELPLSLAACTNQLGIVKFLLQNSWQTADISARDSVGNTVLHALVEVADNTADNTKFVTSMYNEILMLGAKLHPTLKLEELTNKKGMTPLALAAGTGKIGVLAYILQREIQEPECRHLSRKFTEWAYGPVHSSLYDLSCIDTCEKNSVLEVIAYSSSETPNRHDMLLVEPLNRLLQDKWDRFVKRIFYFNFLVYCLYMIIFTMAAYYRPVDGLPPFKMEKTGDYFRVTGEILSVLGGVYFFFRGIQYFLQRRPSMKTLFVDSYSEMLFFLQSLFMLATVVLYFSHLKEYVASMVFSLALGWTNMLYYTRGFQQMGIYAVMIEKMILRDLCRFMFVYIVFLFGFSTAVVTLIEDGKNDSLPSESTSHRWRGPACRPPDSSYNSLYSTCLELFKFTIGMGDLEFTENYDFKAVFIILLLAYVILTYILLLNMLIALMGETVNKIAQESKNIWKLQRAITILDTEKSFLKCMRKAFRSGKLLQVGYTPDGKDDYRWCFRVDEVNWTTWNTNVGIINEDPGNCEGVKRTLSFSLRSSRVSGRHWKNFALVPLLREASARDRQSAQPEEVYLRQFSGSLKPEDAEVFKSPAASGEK
Sequence of Transient receptor potential cation channel subfamily V member 1 (Rattus norvegicus) (O35433 whole entry): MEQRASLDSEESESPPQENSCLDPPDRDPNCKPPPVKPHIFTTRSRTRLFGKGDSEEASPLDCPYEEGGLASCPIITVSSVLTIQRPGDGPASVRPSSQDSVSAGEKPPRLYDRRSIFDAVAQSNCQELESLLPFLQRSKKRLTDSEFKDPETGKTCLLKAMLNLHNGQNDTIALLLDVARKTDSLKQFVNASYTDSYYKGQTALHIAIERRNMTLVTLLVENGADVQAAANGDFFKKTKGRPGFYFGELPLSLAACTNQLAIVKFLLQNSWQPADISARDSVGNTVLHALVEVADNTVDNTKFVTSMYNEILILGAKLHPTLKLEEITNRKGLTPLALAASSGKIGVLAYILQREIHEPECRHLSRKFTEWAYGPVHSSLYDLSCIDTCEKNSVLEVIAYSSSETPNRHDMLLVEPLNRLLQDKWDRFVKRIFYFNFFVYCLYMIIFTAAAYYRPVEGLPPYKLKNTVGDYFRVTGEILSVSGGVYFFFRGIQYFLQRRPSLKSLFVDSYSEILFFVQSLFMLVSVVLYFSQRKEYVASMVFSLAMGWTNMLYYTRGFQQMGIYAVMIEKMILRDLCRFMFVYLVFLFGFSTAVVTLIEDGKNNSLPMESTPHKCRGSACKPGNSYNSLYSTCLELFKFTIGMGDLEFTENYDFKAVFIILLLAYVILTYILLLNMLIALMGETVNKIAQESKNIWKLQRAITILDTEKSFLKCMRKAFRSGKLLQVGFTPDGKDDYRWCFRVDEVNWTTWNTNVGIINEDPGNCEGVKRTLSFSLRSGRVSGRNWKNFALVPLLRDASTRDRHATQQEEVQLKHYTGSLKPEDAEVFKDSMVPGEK

Consider `CC(=O)O[C@H]1C(=O)[C@@]2(C)[C@H]([C@H](OC(=O)c3ccccc3)[C@]3(O)C[C@H](OC(=O)[C@H](O)[C@@H](NC(=O)c4ccccc4)c4ccccc4)C(C)=C1C3(C)C)[C@]1(OC(C)=O)CO[C@@H]1C[C@@H]2O` [PACLITAXEL], for which the GI50 in test [1] turned out to be 7 nM; in test [2], 10 µM.
Regarding `CC1(C)CCC[C@]2(C)[C@@H](C=O)C(/C=C/C(=O)OCc3ccccc3)=CC[C@@H]12`, the GI50 was 39 µM in test [3]; 31 µM in test [4]; 27 µM in test [5]; 39 µM in test [6]; 28 µM in test [7].
With `CC(C)(C)OC(=O)/C=C/C1=CC[C@H]2C(C)(C)CCC[C@]2(C)[C@H]1C=O`, the GI50 was 40 µM in test [3]; 29 µM in test [4]; 32 µM in test [5]; 41 µM in [6]; 29 µM in test [7].
As to `CCOC(=O)/C(C)=C/C1=CC[C@H]2C(C)(C)CCC[C@]2(C)[C@H]1C=O`, the GI50 in test [3] was found to be 37 µM; in test [4] it was 28 µM; in [5] it was 27 µM; in test [6] it was 37 µM; in [7], 26 µM.
On to `C=C(C)[C@@H]1CCC(C)=C[C@H]1c1c(O)cc(CCCCC)cc1O`, for which the “growth inhibition (GI)” value in test [8] and in test [10] was “Active” throughout. Further, in test [9], the “growth inhibition (GI)” value was “inactive”.
On to `COC(=O)/C=C/C=C/C1=CC[C@H]2C(C)(C)CCC[C@]2(C)[C@H]1C=O`, for which the GI50 in test [3] came to 27 µM; in test [4] it was 12 µM; in test [5], 31 µM; in [6], 25 µM; in test [7] it was 29 µM.
For `CC1(C)CCC[C@]2(C)[C@@H](C=O)C(C=O)=CC[C@@H]12` [POLYGODIAL], the outcome in test [11] and in [15] was Active. The GI50 in [3] is more than 100 µM; in test [4], 95 µM; in test [5], 75 µM; in [6] it was 65 µM; in [7], 90 µM. Also, the outcome in test [12] and in [14] was inactive. In test [13], this compound yielded an inhibition of 76%.
`COC(=O)/C=C/C1=CC[C@H]2C(C)(C)CCC[C@]2(C)[C@H]1C=O`: the “growth inhibition (GI)” value in [16], in test [18], in [19], in [20], in test [21] and in test [22] was “Active” throughout. In addition, the GI50 in [1] is 40000 nM; in [3] it was 22 µM; in test [4], 24 µM; in [5], 7 µM; in [2], 45 µM; in [6] it was 27 µM. In test [7], the GI50 was 21 µM. For the same compound, the result in test [17] and in test [23] was Active. The result in test [13] was inactive.
Turning to `C#CCCCOC(=O)/C=C/C1=CC[C@H]2C(C)(C)CCC[C@]2(C)[C@H]1C=O`, the result in [24] was inactive. In addition, the result in [25] was Active. The GI50 in test [3] came to 35 µM; in test [4] it was 33 µM; in [5] it was 30 µM; in test [6], 36 µM; in test [7], 30 µM.
As to `CCOC(=O)/C=C/C1=CC[C@H]2C(C)(C)CCC[C@]2(C)[C@H]1C=O`, the GI50 came out at 37 µM in test [3]; 29 µM in [4]; 30 µM in test [5]; 29 µM in [6]; 25 µM in test [7].
As for `CC(=O)/C=C/C1=CC[C@H]2C(C)(C)CCC[C@]2(C)[C@H]1C=O`, the GI50 is 25 µM in [3]; 22 µM in test [4]; 20 µM in [5]; 28 µM in test [6]; 24 µM in test [7].
Turning to `CC1(C)CCC[C@]2(C)[C@@H](C=O)C(/C=C/C#N)=CC[C@@H]12`, the GI50 in test [3] came out at 36 µM; in test [4], 28 µM; in [5], 31 µM; in test [6], 42 µM; in [7], 27 µM.
`CC[C@]1(O)C[C@@H]2CN(CCc3c([nH]c4ccccc34)[C@@](C(=O)OC)(c3cc4c(cc3OC)N(C)[C@H]3[C@@](O)(C(=O)OC)[C@H](OC(C)=O)[C@]5(CC)C=CCN6CC[C@]43[C@@H]65)C2)C1` [VINBLASTINE]: the GI50 in [1] was determined as 6 nM; in test [2], 5 µM.
